Assay results reported in ChEMBL document CHEMBL4602702, “Red-Emitting Dibenzodiazepinone Derivatives as Fluorescent Dualsteric Probes for the Muscarinic Acetylcholine M2 Receptor” (J Med Chem, 2020).
Each block holds one compound with its values, some of them ahead of it.

How the values were obtained:
[1] = target: T1, Muscarinic acetylcholine receptor M1 (Homo sapiens, UniProt P11229); assay: Displacement of [3H]-QNB from truncated EGFP-fused human muscarinic M1 receptor expressed in HEK293 cells by […]; assay type: cell-based
T1 sequence (P11229 whole entry): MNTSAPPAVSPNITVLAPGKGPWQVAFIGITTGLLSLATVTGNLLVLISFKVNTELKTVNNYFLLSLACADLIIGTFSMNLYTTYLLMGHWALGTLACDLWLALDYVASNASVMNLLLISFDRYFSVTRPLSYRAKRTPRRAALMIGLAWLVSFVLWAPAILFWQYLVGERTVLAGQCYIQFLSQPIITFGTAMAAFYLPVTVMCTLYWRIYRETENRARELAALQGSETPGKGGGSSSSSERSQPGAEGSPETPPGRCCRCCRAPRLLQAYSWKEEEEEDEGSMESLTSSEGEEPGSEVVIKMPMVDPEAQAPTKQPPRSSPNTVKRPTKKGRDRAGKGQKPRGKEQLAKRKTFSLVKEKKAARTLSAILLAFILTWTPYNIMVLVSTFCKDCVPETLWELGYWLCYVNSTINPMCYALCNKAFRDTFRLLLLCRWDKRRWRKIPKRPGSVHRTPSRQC

[2] = target: Muscarinic acetylcholine receptor M2 (Homo sapiens) (UniProt P08172); assay: Displacement of [3H]-UR-SK259 human muscarinic M2 receptor
[3] = target: T2, Muscarinic acetylcholine receptor M1 (Homo sapiens) (UniProt P11229); assay: Displacement of [3H]-NMS from human muscarinic M1 receptor expressed in CHO cells by scintillation counting method; assay type: cell-based
T2 sequence (whole entry): T1 sequence (P11229 whole entry)

[4] = target: T3, Muscarinic acetylcholine receptor M2 (Homo sapiens) (UniProt P08172); assay: Displacement of [3h]-NMS from human muscarinic M2 receptor expressed in CHO cells by radioligand binding assay; assay type: cell-based
T3 sequence (whole entry): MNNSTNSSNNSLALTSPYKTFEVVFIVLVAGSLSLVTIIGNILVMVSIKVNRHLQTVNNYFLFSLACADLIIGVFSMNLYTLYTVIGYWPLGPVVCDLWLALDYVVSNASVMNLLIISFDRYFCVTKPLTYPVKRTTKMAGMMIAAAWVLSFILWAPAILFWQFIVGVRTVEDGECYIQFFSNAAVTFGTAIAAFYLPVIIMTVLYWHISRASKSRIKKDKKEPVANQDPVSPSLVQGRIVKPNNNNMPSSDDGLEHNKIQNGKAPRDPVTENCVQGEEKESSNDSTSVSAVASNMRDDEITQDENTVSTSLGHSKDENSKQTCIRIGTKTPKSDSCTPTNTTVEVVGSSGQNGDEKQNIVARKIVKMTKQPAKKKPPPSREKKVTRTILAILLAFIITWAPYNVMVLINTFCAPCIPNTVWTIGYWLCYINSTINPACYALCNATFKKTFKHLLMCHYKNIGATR

[5] = target: T4, Muscarinic acetylcholine receptor M2 (Homo sapiens, UniProt P08172); assay: Displacement of 4-(2-((1E,3E)-5-((E)-1-(6-((3,5-Bis((2-(3-(1-(4-(1-(2-oxo-2-(11-oxo-10,11-dihydro-5H-dibenzo[b,e][1,4]diazepin-5-yl)ethyl)piperidin-4-yl)butyl)-1H-imidazol-4-yl)propanamido)ethyl)carbamoyl)benzyl)amino)-6-oxohexyl)-3,3-dimethyl-5-sulfoindolin-2-ylidene)penta-1,3-dien-1-yl)-3,3-dimethyl-3H-indol-1-ium-1-yl)butane-1-sulfonate Tris(hydrotrifluoroacetate) fluorescent tracer from human muscarinic M2 receptor expressed in […] cells measured after 60 mins by Hoechst H33342 dye based confocal plate reader assay; assay type: cell-based
T4 sequence (P08172 whole entry): T3 sequence (whole entry)

[6] = target: T4, Muscarinic acetylcholine receptor M2; assay: Displacement of 4-(2-((1E,3E)-5-((E)-3,3-Dimethyl-1-(6-oxo-6-((2-(3-(1-(4-(1-(2-oxo-2-(11-oxo-10,11-dihydro-5H-dibenzo[b,e][1,4]diazepin-5-yl)ethyl)piperidin-4-yl)butyl)-1H-imidazol-4-yl)propanamido)ethyl)-amino)hexyl)-5-sulfoindolin-2-ylidene)penta-1,3-dien-1-yl)-3,3-dimethyl-3H-indol-1-ium-1-yl)butane-1-sulfonateHydrotrifluoroacetate fluorescent tracer from human muscarinic M2 receptor expressed in […] cells measured after 60 mins by Hoechst H33342 dye based confocal plate reader assay; assay type: cell-based
[7] = target: T4, Muscarinic acetylcholine receptor M2; assay: Displacement of 4-(2-((1E,3E)-5-((E)-3,3-Dimethyl-1-(6-oxo-6-((2-(4-(4-(1-(2-oxo-2-(11-oxo-10,11-dihydro-5H-dibenzo[b,e][1,4]diazepin-5-yl)ethyl)piperidin-4-yl)butyl)piperazin-1-yl)ethyl)amino)hexyl)-5-sulfoindolin-2-ylidene)penta-1,3-dien-1-yl)-3,3-dimethyl-3H-indol-1-ium-1-yl)butane-1-sulfonate Bis(hydrotrifluoroacetate) fluorescent tracer from human muscarinic M2 receptor expressed in […] cells measured after 60 mins by Hoechst H33342 dye based confocal plate reader assay; assay type: cell-based
[8] = target: T4, Muscarinic acetylcholine receptor M2; assay: Displacement of 4-(2-((1E,3E)-5-((E)-1-(6-((3,5-Bis((2-(3-(1-(4-(1-(2-oxo-2-(11-oxo-10,11-dihydro-5H-dibenzo[b,e][1,4]diazepin-5-yl)ethyl)piperidin-4-yl)butyl)-1H-imidazol-4-yl)propanamido)ethyl)carbamoyl)benzyl)amino)-6-oxohexyl)-3,3-dimethyl-5-sulfoindolin-2-ylidene)penta-1,3-dien-1-yl)-3,3-dimethyl-3H-indol-1-ium-1-yl)butane-1-sulfonate Tris(hydrotrifluoroacetate) fluorescent tracer from human muscarinic M2 receptor expressed in CHO-K9 cells by competition binding assay; assay type: cell-based; conditions: read-out: pA2 (converted)
Summary of the method: (§1)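 High-content imaging competition binding at intact CHO-hM2R cells against fluorescent tracer at 10 nM. Separately, flow cytometry competition with the fluorescent tracer at 1 nM at live cells. Four-parameter logistic fits; mean ± SEM of at least two experiments in duplicate.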

[9] = target: T4, Muscarinic acetylcholine receptor M2; assay: Displacement of 4-(2-((1E,3E)-5-((E)-3,3-Dimethyl-1-(6-oxo-6-((2-(3-(1-(4-(1-(2-oxo-2-(11-oxo-10,11-dihydro-5H-dibenzo[b,e][1,4]diazepin-5-yl)ethyl)piperidin-4-yl)butyl)-1H-imidazol-4-yl)propanamido)ethyl)-amino)hexyl)-5-sulfoindolin-2-ylidene)penta-1,3-dien-1-yl)-3,3-dimethyl-3H-indol-1-ium-1-yl)butane-1-sulfonateHydrotrifluoroacetate fluorescent tracer from human muscarinic M2 receptor expressed in CHO-K9 cells by competition binding assay; assay type: cell-based; conditions: read-out: pA2 (converted); summary of the method: as §1
[10] = target: T4, Muscarinic acetylcholine receptor M2; assay: (§2) Displacement of 4-(2-((1E,3E)-5-((E)-3,3-Dimethyl-1-(6-oxo-6-((2-(4-(4-(1-(2-oxo-2-(11-oxo-10,11-dihydro-5H-dibenzo[b,e][1,4]diazepin-5-yl)ethyl)piperidin-4-yl)butyl)piperazin-1-yl)ethyl)amino)hexyl)-5-sulfoindolin-2-ylidene)penta-1,3-dien-1-yl)-3,3-dimethyl-3H-indol-1-ium-1-yl)butane-1-sulfonate Bis(hydrotrifluoroacetate) fluorescent tracer from human muscarinic M2 receptor expressed in CHO-K9 cells by competition binding assay; assay type: cell-based; conditions: read-out: pA2 (converted); summary of the method: as §1
[11] = target: T4, Muscarinic acetylcholine receptor M2; assay: as §2, with “FACSCalibur flow cytometry” for “competition binding assay”; assay type: cell-based

Ki [1]: 8.91 nM
Compound: O=C(CCC1=[N+]2C(=Cc3ccc(-c4cccs4)n3[B-]2(F)F)C=C1)NCCOCCOCCOCCOCCOCCOCCCN1CCN(CC(=O)N2c3ccccc3C(=O)Nc3cccnc32)CC1

Kd [2]: 0.813 nM
Compound: CCC(=O)NCc1cc(C(=O)NCCN2CCC(N3CCC(n4c(=O)[nH]c5ccccc54)CC3)CC2)cc(C(=O)NCCN2CCN(CCCCC3CCN(CC(=O)N4c5ccccc5NC(=O)c5ccccc54)CC3)CC2)c1

pK [3]: 10.5
pK [4]: 10.3
Compound: Cc1scc2c1N(C(=O)CN1CCN(CCCCCCCCCCNC(=O)Cc3ccc4c(c3)C(C)(C)C3=C5C=C6C7=[N+](CCC6OC5CCN34)c3ccc(S(=O)(=O)[O-])cc3C7(C)C)CC1)c1ccccc1NC2=O (centres undefined)

More lines, now with the values behind:

Compound: O=C1CCCN1CC#CCN1CCCC1 [OXOTREMORINE]
Ki [5]: 1780 nM
Ki [6]: 1020 nM
Ki [7]: 851 nM

Compound: C[N+](C)(CCCCCC[N+](C)(C)CCCN1C(=O)c2ccccc2C1=O)CCCN1C(=O)c2ccccc2C1=O
Kb [8]: 200 nM
Ki [5]: 851 nM
Kb [9]: 457 nM
Ki [6]: 646 nM
Ki [7]: 1410 nM
Kb [10]: 148 nM
Ki [11]: 407 nM
